Assay results reported in ChEMBL document CHEMBL1811801, “Structural modifications of quinolone-3-carboxylic acids with anti-HIV activity” (Bioorg Med Chem, 2011).
pEC50: −log10 of the molar value.

Columns and labels:
[1] = Cytotoxicity against human C8166 cells by MTT assay; type: cell-based
Summary of the method: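 Uninfected C8166 cells exposed to compound; viability read by MTT assay. CC50 is the concentration lowering normal uninfected cell viability by 50%. Values are means of at least two separate experiments.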

[2] = system: Human immunodeficiency virus 1; test: Antiviral activity against HIV1 LAI 3B infected in human C8166 cells assessed as protection against virus-induced cytopathic effect by MTT assay; type: functional, organism-based; conditions: Human immunodeficiency virus 1, LAI 3B
Summary of the method: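 C8166 cells infected with wild-type HIV-1 (LAI strain IIIB); protection from viral cytopathogenicity read by MTT assay. EC50 is the concentration protecting cells against virus-induced cytopathogenicity by 50%. Values are means of at least two separate experiments.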

[3] = Selectivity index, ratio of CC50 for human C8166 cells to EC50 for HIV1 LAI 3B; type: toxicity, cell-based; conditions: read-out: Ratio CC50/EC50

Compound	CC50 [1] [µM]	pEC50 [2]	selectivity ratio [3]
CC(C)(C)n1cc(C(=O)O)c(=O)c2c(O)c(Cc3cccc(Cl)c3F)ccc21	400	5.34	88.3
CC(C)Cn1cc(C(=O)O)c(=O)c2c(O)c(Cc3cccc(Cl)c3F)ccc21	19.5	5.46	5.63
O=C(O)c1cn(C2CCCCC2)c2ccc(Cc3cccc(Cl)c3F)c(O)c2c1=O	17.4	5.55	6.18
COc1cc2c(cc1Cc1cccc(Cl)c1F)c(=O)c(C(=O)O)cn2[C@H](CO)C(C)C [ELVITEGRAVIR]	17.2	9.68	81900
O=C(O)c1cn(C2CC2)c2ccc(Cc3cccc(Cl)c3F)c(O)c2c1=O	39.1	5.70	19.5
CCCCn1cc(C(=O)O)c(=O)c2c(O)c(Cc3cccc(Cl)c3F)ccc21	19.9	5.09	2.47
O=C(O)c1cn(C2CCCC2)c2ccc(Cc3cccc(Cl)c3F)c(O)c2c1=O	12.4	5.41	3.21
CCCCCn1cc(C(=O)O)c(=O)c2c(O)c(Cc3cccc(Cl)c3F)ccc21	39.9	4.63	1.7
CCC(C)n1cc(C(=O)O)c(=O)c2c(O)c(Cc3cccc(Cl)c3F)ccc21 (stereo unspecified)	30.7	5.74	16.8
CC(C)[C@@H](CO)n1cc(C(=O)O)c(=O)c2c(O)c(Cc3cccc(Cl)c3F)ccc21	125	6.89	962
CC(C)n1cc(C(=O)O)c(=O)c2c(O)c(Cc3cccc(Cl)c3F)ccc21	26.5	5.35	5.97
CCCn1cc(C(=O)O)c(=O)c2c(O)c(Cc3cccc(Cl)c3F)ccc21	24.2	5.55	8.66
